The source of these data is article PMC2175347 (Nucleic Acids Research, 2007).

Data set [1] concerns the target T1, G9afl (Mus musculus, UniProt Q9Z148).
T1 sequence (Q9Z148 1-1263): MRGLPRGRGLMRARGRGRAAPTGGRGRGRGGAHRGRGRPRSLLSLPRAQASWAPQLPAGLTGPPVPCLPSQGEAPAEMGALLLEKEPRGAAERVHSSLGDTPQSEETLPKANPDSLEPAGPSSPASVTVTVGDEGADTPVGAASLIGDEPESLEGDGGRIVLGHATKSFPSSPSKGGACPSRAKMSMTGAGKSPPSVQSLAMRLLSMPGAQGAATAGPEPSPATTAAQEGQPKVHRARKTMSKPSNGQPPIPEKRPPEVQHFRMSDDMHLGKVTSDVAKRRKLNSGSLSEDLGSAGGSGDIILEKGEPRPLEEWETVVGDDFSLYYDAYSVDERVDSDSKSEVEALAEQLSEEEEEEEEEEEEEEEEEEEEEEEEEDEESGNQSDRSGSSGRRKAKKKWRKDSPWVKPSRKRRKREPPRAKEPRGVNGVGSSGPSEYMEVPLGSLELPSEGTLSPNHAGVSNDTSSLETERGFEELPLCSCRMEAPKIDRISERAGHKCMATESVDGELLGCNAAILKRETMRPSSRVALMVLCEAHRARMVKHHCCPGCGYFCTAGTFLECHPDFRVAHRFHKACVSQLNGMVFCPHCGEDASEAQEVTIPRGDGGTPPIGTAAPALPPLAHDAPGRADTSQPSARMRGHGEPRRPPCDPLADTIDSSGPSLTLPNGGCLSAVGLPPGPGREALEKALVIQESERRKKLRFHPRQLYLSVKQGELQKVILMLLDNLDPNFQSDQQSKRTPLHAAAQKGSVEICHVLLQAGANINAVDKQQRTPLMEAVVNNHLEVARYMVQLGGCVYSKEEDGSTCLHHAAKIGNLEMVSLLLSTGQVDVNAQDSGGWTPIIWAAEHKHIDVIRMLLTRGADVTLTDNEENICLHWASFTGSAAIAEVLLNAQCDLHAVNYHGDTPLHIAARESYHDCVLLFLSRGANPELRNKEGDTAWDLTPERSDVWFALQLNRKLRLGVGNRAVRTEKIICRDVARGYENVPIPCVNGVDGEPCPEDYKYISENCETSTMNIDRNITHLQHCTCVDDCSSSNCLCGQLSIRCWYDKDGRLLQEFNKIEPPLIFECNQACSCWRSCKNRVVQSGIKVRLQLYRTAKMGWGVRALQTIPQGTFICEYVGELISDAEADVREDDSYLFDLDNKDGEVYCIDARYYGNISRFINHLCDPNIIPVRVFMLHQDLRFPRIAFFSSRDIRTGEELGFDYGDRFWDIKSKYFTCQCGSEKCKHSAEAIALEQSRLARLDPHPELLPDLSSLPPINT
The data set can be described thus: Steady-state kinetics of G9afl on peptides representing ARKT/S motifs. Type of data set: biochemical, murine. The settings on record: peptide substrate, enzyme G9afl; for Km / kcat (turnover number): 25°C, pH 9.0, duplicate.

The target in data set [2] is T1, G9afl. Briefly: Methylation of modified H3 peptide substrates by wild-type G9a. Type of data set: biochemical, murine. The settings on record: 25 nM G9afl; Figure 4B.
The next data set concerns G9amut. Briefly: Methylation of modified H3 peptide substrates by G9amut. The class given is biochemical, murine. Conditions: 25 nM G9amut; Figure 4B.
The test system of data set [3] is G9a. Briefly: In vitro automethylation assay of G9a. Type of data set: biochemical, murine. Conditions: 100 fold excess cold AdoMet with tritiated AdoMet; Figure 2B lanes 2 versus 3. The method in brief:
(§1)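 Automethylation: recombinant murine G9a (full-length or MBP-fused construct lacking the N-terminal 633 aa) incubated with S-adenosyl-L-[methyl-³H]methionine, either alone or, for H3 signal, with recombinant histone H3. Parallel reactions contained excess unlabelled AdoMet as competitor. Reactions run at 25°C for 1 h with 7 µM tritiated AdoMet, resolved on 4–20% SDS-PAGE, Coomassie-stained and fluorographed on film.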

For another data set, the system named is H3. The data set can be described thus: In vitro methylation of histone H3. The class given is biochemical. Conditions: 100 fold excess cold AdoMet with tritiated AdoMet; Figure 2B lanes 4 versus 5. The method in brief:
as §1

A further data set relates to full-length G9a. Briefly: In vitro methylation of GST-G9a fusion fragments by G9afl. The class given is biochemical, murine. The settings on record: for methylation / radioactive incorporation of GST fusion fragment: fluorography and radioactive incorporation of each band, Figure 2D; for methylation of GST fusion by G9afl: tritiated AdoMet, fluorography, Figure 2C.
The test system of data set [4] is G9a. The data set can be described thus: Methyltransferase assay with peptide spanning amino acids 160–175 of G9a. Type of data set: biochemical, murine. The settings on record: even after 1 h of incubation; Supplementary Figure 1.
A further data set has as its system Wt-H3. The data set can be described thus: Steady-state kinetics of G9a enzymes with Wt-H3 peptide. The class given is biochemical. The settings on record: GST fusion enzymes with Wt-H3, steady-state conditions; Supplementary Figure 2.

“And” between values parts separate entries of the source, which are not always exact repeats. Identical values can stand only once. No end group written: not given here.

As to CADVKVHRARKTMPKSV [EuHMT], on G9afl [1], the kcat/Km is 172 10^6 × M^−1 h^−1; the Km (commonly the substrate concentration at which the rate is half of its maximum) is 0.5 ± 0.05 µM; the “kcat (turnover number)” value was 0.0239 s⁻¹ and 0.0239 ± 0.00056 s⁻¹.

Consider CARTKQTARKS(p)TGG [H3S10p], for which the “effect of phosphorylated peptide on enzyme” value at G9afl [2] and with G9amut was “inhibited both enzymes” each time.

For the molecule CPQKKVFKARKTMRVSD [mAM], on G9afl [1], the kcat/Km is given as 140 10^6 × M^−1 h^−1; the Km was determined as 0.7 ± 0.05 µM; the “kcat (turnover number)” value is 0.0272 s⁻¹ and 0.0272 ± 0.0011 s⁻¹.

For CGQPKVHRARKTMPKSV [G9a], at G9afl [1], the “kcat (turnover number)” value amounted to 0.0183 s⁻¹.

For the molecule `C[S+](CC[C@H](N)C(=O)[O-])C[C@H]1O[C@@H](n2cnc3c(N)ncnc32)[C@H](O)[C@@H]1O` (stereo partly drawn) [cold AdoMet, S-adenosyl-L-methionine], the “autoradiography signal for G9a” value with G9a [3] was “not apparent”. Further, the “autoradiography signal for H3” value with H3 is listed as “not apparent”.

Regarding “GST-G9a (210–246/K243A) (AQGAATAGPEPSPATTAAQEGQPKVHRARKTMSAPSN; also: GST fusion; UniProt Q9Z148 210-246, looked up, variant K243A)”, the “methylation / radioactive incorporation of GST fusion fragment” value with full-length G9a is listed as “decrease in K239 methylation”.

Regarding CARTKQTARKST(p)GG [H3T11p], the “effect of phosphorylated peptide on enzyme” value at G9afl [2] and in the data set with G9amut was “inhibited both enzymes” throughout.

As for IVLGHATKSFPSSPSK [G9aK167], in the data set with G9a [4], the “methyl group incorporation to the peptide” value is “did not observe methyl group incorporation to the peptide”.

Take “GST-G9a (210–264/K239A) (AQGAATAGPEPSPATTAAQEGQPKVHRARATMSKPSNGQPPIPEKRPPEVQHFRM; also: GST fusion; UniProt Q9Z148 210-264, looked up, variant K239A)”: the “methylation / radioactive incorporation of GST fusion fragment” value in the data set with full-length G9a was “impaired”.

B1: GST-G9afl (K167A) (protein, UniProt Q9Z148 1-1263, looked up, variant K167A)
chain: MRGLPRGRGLMRARGRGRAAPTGGRGRGRGGAHRGRGRPRSLLSLPRAQASWAPQLPAGLTGPPVPCLPSQGEAPAEMGALLLEKEPRGAAERVHSSLGDTPQSEETLPKANPDSLEPAGPSSPASVTVTVGDEGADTPVGAASLIGDEPESLEGDGGRIVLGHATASFPSSPSKGGACPSRAKMSMTGAGKSPPSVQSLAMRLLSMPGAQGAATAGPEPSPATTAAQEGQPKVHRARKTMSKPSNGQPPIPEKRPPEVQHFRMSDDMHLGKVTSDVAKRRKLNSGSLSEDLGSAGGSGDIILEKGEPRPLEEWETVVGDDFSLYYDAYSVDERVDSDSKSEVEALAEQLSEEEEEEEEEEEEEEEEEEEEEEEEEDEESGNQSDRSGSSGRRKAKKKWRKDSPWVKPSRKRRKREPPRAKEPRGVNGVGSSGPSEYMEVPLGSLELPSEGTLSPNHAGVSNDTSSLETERGFEELPLCSCRMEAPKIDRISERAGHKCMATESVDGELLGCNAAILKRETMRPSSRVALMVLCEAHRARMVKHHCCPGCGYFCTAGTFLECHPDFRVAHRFHKACVSQLNGMVFCPHCGEDASEAQEVTIPRGDGGTPPIGTAAPALPPLAHDAPGRADTSQPSARMRGHGEPRRPPCDPLADTIDSSGPSLTLPNGGCLSAVGLPPGPGREALEKALVIQESERRKKLRFHPRQLYLSVKQGELQKVILMLLDNLDPNFQSDQQSKRTPLHAAAQKGSVEICHVLLQAGANINAVDKQQRTPLMEAVVNNHLEVARYMVQLGGCVYSKEEDGSTCLHHAAKIGNLEMVSLLLSTGQVDVNAQDSGGWTPIIWAAEHKHIDVIRMLLTRGADVTLTDNEENICLHWASFTGSAAIAEVLLNAQCDLHAVNYHGDTPLHIAARESYHDCVLLFLSRGANPELRNKEGDTAWDLTPERSDVWFALQLNRKLRLGVGNRAVRTEKIICRDVARGYENVPIPCVNGVDGEPCPEDYKYISENCETSTMNIDRNITHLQHCTCVDDCSSSNCLCGQLSIRCWYDKDGRLLQEFNKIEPPLIFECNQACSCWRSCKNRVVQSGIKVRLQLYRTAKMGWGVRALQTIPQGTFICEYVGELISDAEADVREDDSYLFDLDNKDGEVYCIDARYYGNISRFINHLCDPNIIPVRVFMLHQDLRFPRIAFFSSRDIRTGEELGFDYGDRFWDIKSKYFTCQCGSEKCKHSAEAIALEQSRLARLDPHPELLPDLSSLPPINT
modifications: full-length GST fusion
As for B1, the kcat (as a rule, the maximal rate divided by the concentration of active sites) with Wt-H3 was found to be 0.0183 s⁻¹.

B2: 1–117: GST fusion containing 1–117 amino acids of G9a (protein, UniProt Q9Z148 1-117, looked up, fragment)
chain: MRGLPRGRGLMRARGRGRAAPTGGRGRGRGGAHRGRGRPRSLLSLPRAQASWAPQLPAGLTGPPVPCLPSQGEAPAEMGALLLEKEPRGAAERVHSSLGDTPQSEETLPKANPDSLE
modifications: GST fusion
On to B2, for which, in the data set with full-length G9a, the “methylation of GST fusion by G9afl” value is recorded as “did not methylate”.

B3: 264–633: GST fusion containing 264–633 amino acids of G9a (protein, UniProt Q9Z148 264-633, looked up, fragment)
chain: MSDDMHLGKVTSDVAKRRKLNSGSLSEDLGSAGGSGDIILEKGEPRPLEEWETVVGDDFSLYYDAYSVDERVDSDSKSEVEALAEQLSEEEEEEEEEEEEEEEEEEEEEEEEEDEESGNQSDRSGSSGRRKAKKKWRKDSPWVKPSRKRRKREPPRAKEPRGVNGVGSSGPSEYMEVPLGSLELPSEGTLSPNHAGVSNDTSSLETERGFEELPLCSCRMEAPKIDRISERAGHKCMATESVDGELLGCNAAILKRETMRPSSRVALMVLCEAHRARMVKHHCCPGCGYFCTAGTFLECHPDFRVAHRFHKACVSQLNGMVFCPHCGEDASEAQEVTIPRGDGGTPPIGTAAPALPPLAHDAPGRADTSQ
modifications: GST fusion
In the case of B3, the “methylation of GST fusion by G9afl” value in the data set with full-length G9a is “did not methylate”.
